From ChEMBL document CHEMBL4270633, “Discovery of novel vinyl sulfone derivatives as anti-tumor agents with microtubule polymerization inhibitory and vascular disrupting activities” (Eur J Med Chem, 2018)
pIC50: −log10 of the molar value. The source made the active and inactive calls. No cut-off for these calls is given here.

What was measured:
HepG2 = test: Antiproliferative activity against human HepG2 cells after 72 hrs by MTT assay; type: functional, cell-based; details: HepG2, 72 h
Procedure, shortened: (§1)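 Cells seeded and held 24 h at 37 °C, 5% CO2, then exposed to a concentration series in medium with 0.1% DMSO for 72 h. MTT (5 mg/mL in PBS) added for 4 h and OD read at 490 nm. IC50 taken from dose-response curves; mean ± SD of at least three independent experiments.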

K562 [1] = test: Antiproliferative activity against human K562 cells at 1 uM after 72 hrs by MTT assay; type: functional, cell-based
A549 = test: Antiproliferative activity against human A549 cells after 72 hrs by MTT assay; type: functional, cell-based; details: A549, 72 h; procedure, shortened: as §1
K562 [2] = test: Antiproliferative activity against human K562 cells after 72 hrs by MTT assay; type: functional, cell-based; details: K562, 72 h; procedure, shortened: as §1
[3] = Inhibition of porcine brain tubulin polymerization after 30 mins by spectrophotometric method; parameters: species or system Sus scrofa
Procedure, shortened: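 Purified tubulin (2 mg/mL) in PEM buffer (80 mM PIPES pH 6.9, 0.5 mM EGTA, 2 mM MgCl2, 15% glycerol), preincubated on ice with compound or DMSO vehicle, then GTP added. Absorbance at 340 nm followed at 37 °C for 30 min. IC50 derived from area under the polymerization curve.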

K562 [4] = test: Antiproliferative activity against human K562 cells at 0.1 uM after 72 hrs by MTT assay relative to control; type: functional
HUVEC [5] = test: Antivascular activity against HUVEC assessed as reduction in tube formation at 005 to 0.2 uM after 6 hrs by inverted microscopic based matrigel method; type: functional, cell-based; details: Homo sapiens
Procedure, shortened: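 Matrigel thawed at 4 °C overnight and polymerized 30 min at 37 °C. HUVECs in DMEM seeded at 50,000 cells/well, then exposed to compound or vehicle for 6 h at 37 °C. Tube morphology examined by inverted microscopy.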

K562 [6] = test: Cell cycle arrest in human K562 cells assessed as accumulation at G1 phase at 0.2 uM after 48 hrs by propidium iodide staining based flow cytometry (reference value: 60.77%); type: functional
K562 [7] = test: Induction of apoptosis in human K562 cells after 48 hrs by Annexin V-FITC/propidium iodide staining based flow cytometry; type: functional, cell-based
Procedure, shortened: (§2)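 K562 cells treated 48 h at 0, 0.05, 0.1, 0.2 µM or 0, 0.005, 0.010, 0.020 µM. Washed in PBS, resuspended in Annexin V binding buffer and stained 15 min in the dark. Early plus late apoptotic fractions quantified by flow-cytometric quadrant analysis.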

K562 [8] = test: Cell cycle arrest in human K562 cells assessed as accumulation at G2/M phase after 48 hrs by propidium iodide staining based flow cytometry; type: functional
K562 [9] = test: Induction of apoptosis in human K562 cells at 0.05 uM after 48 hrs by Annexin V-FITC/propidium iodide staining based flow cytometry (reference value: 1.46%); type: functional; procedure, shortened: as §2
K562 [10] = test: Cell cycle arrest in human K562 cells assessed as accumulation at G2 phase at 0.2 uM after 48 hrs by propidium iodide staining based flow cytometry (reference value: 9.1%); type: functional
HUVEC [11] = test: Antivascular activity against HUVEC assessed as reduction in wound closure after 24 hrs by phase contrast microscopic method; type: functional, cell-based; details: Homo sapiens
Procedure, shortened: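 Scratch wounds made with a sterile 200 µL pipette tip, then treated at 0.05, 0.10, 0.20 µM or 0.005, 0.010, 0.020 µM. Phase-contrast images taken at 0 h and 24 h after treatment.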

K562 [12] = test: Cell cycle arrest in human K562 cells assessed as accumulation at G2 phase at 0.05 uM after 48 hrs by propidium iodide staining based flow cytometry (reference value: 9.1%); type: functional
K562 [13] = test: Cell cycle arrest in human K562 cells assessed as accumulation at G1 phase at 0.1 uM after 48 hrs by propidium iodide staining based flow cytometry (reference value: 60.77%); type: functional
K562 [14] = test: Cell cycle arrest in human K562 cells assessed as accumulation at G1 phase at 0.05 uM after 48 hrs by propidium iodide staining based flow cytometry (reference value: 60.77%); type: functional
K562 [15] = test: Disruption of microtubule network in human K562 cells after 24 hrs by DAPI staining based immunofluorescent microscopic method; type: cell-based
Procedure, shortened: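 K562 cells exposed for 24 h to 0.1% DMSO vehicle or to 0.05, 0.10, 0.20 µM or 0.005, 0.010, 0.020 µM. Fixed in 4% paraformaldehyde, blocked with goat serum 20 min at room temperature, then anti-α-tubulin antibody 2 h at 37 °C. Fluorescent antibody staining, DAPI nuclear counterstain, fluorescence microscopy.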

Mus musculus [16] = test: Toxicity in ICR mouse implanted with mouse H22 cells assessed as decrease in body weight at 15 to 30 mg/kg, iv administered once daily for 21 consecutive days; type: organism-based; details: in vivo
Procedure, shortened: (§3)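 H22 s.c. allograft in male ICR mice, groups of six. Dosing i.v. at 15 or 30 mg/kg once daily for 21 days (10% DMF/2% Tween 80/88% saline), or 8 mg/kg once every 2 days. Body weight recorded every 2 days.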

H22 [17] = test: Antitumor activity against mouse H22 cells implanted in ICR mouse assessed as tumor growth inhibition administered iv once daily for 21 consecutive days; type: functional, organism-based
Procedure, shortened: (§4)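 Male ICR mice, five weeks old, inoculated s.c. in the right flank with 1 × 10^6 H22 cells. After one day, randomized into groups of six. Given i.v. 15 or 30 mg/kg daily for 21 days in 10% DMF/2% Tween 80/88% saline, or 8 mg/kg every 2 days; vehicle control given i.v. Tumors excised and weighed; inhibition (%) = (1 − treated/control mean tumor weight) × 100.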

H22 [18] = test: Antitumor activity against mouse H22 cells implanted in ICR mouse assessed as tumor growth inhibition at 15 mg/kg, iv administered once daily for 21 consecutive days relative to control; type: functional; details: read-out: TGI; procedure, shortened: as §4
K562 [19] = test: Cell cycle arrest in human K562 cells assessed as accumulation at G2 phase at 0.1 uM after 48 hrs by propidium iodide staining based flow cytometry (reference value: 9.1%); type: functional
K562 [20] = test: Induction of apoptosis in human K562 cells at 0.1 uM after 48 hrs by Annexin V-FITC/propidium iodide staining based flow cytometry (reference value: 1.46%); type: functional; procedure, shortened: as §2
H22 [21] = test: Antitumor activity against mouse H22 cells implanted in ICR mouse assessed as tumor growth inhibition at 30 mg/kg, iv administered once daily for 21 consecutive days relative to control; type: functional; details: read-out: TGI; procedure, shortened: as §4
K562 [22] = test: Cell cycle arrest in human K562 cells assessed as accumulation at S phase at 0.2 uM after 48 hrs by propidium iodide staining based flow cytometry (reference value: 30.13%); type: functional
K562 [23] = test: Cell cycle arrest in human K562 cells assessed as accumulation at S phase at 0.1 uM after 48 hrs by propidium iodide staining based flow cytometry (reference value: 30.13%); type: functional
K562 [24] = test: Induction of apoptosis in human K562 cells at 0.2 uM after 48 hrs by Annexin V-FITC/propidium iodide staining based flow cytometry (reference value: 1.46%); type: functional; procedure, shortened: as §2
K562 [25] = test: Cell cycle arrest in human K562 cells assessed as accumulation at S phase at 0.05 uM after 48 hrs by propidium iodide staining based flow cytometry (reference value: 30.13%); type: functional
H22 [26] = test: Antitumor activity against mouse H22 cells implanted in ICR mouse assessed as tumor growth inhibition at 8 mg/kg, iv administered once in 2 days for 21 days relative to control; type: functional; details: read-out: TGI; procedure, shortened: as §4
Mus musculus [27] = test: Toxicity in ICR mouse implanted with mouse H22 cells assessed as decrease in body weight at 8 mg/kg, iv administered once in 2 days for 21 days; type: organism-based; details: in vivo; procedure, shortened: as §3

COc1ccc(/C=C/S(=O)(=O)c2cc(OC)c(OC)c(OC)c2)cc1O
pIC50 (HepG2): 6.57
Activity (K562 [1]): Active
pIC50 (A549): 5.64
pIC50 (K562 [2]): 6.66
pIC50 [3]: 5.08
Activity (K562 [4]): 35.3%

COc1cc(S(=O)(=O)/C=C/c2ccc(C)cc2)cc(OC)c1OC
Activity (K562 [1]): Active
Activity (K562 [4]): Active

COc1ccc(/C=C(\C)[S+]([O-])c2cc(OC)c(OC)c(OC)c2)cc1O (stereo unspecified)
pIC50 (HepG2): < 6.00
pIC50 (A549): < 5.30
pIC50 (K562 [2]): < 6.00

COc1ccc(/C=C/S(=O)(=O)c2cc(OC)c(OC)c(OC)c2)cc1N
Activity (HUVEC [5]): Active
pIC50 (HepG2): 6.66
Activity (K562 [6]): 39.7%
Activity (K562 [7]): Dose-dependent effect
Activity (K562 [8]): Dose-dependent effect
Activity (K562 [9]): 17.88%
Activity (K562 [10]): 21.99%
Activity (HUVEC [11]): Dose-dependent effect
Activity (K562 [12]): 13.05%
Activity (K562 [13]): 47.15%
Activity (K562 [14]): 53.07%
Activity (K562 [15]): Dose-dependent effect
Activity (Mus musculus [16]): Non-Toxic
TGI (H22 [17]): Dose-dependent effect
inhibition in vivo at 15 mg/kg (H22 [18]): 53.4%
Activity (K562 [19]): 16.15%
Activity (K562 [20]): 22.65%
inhibition in vivo at 30 mg/kg (H22 [21]): 65.4%
Activity (K562 [22]): 38.31%
pIC50 (A549): 6.22
pIC50 (K562 [2]): 6.89
pIC50 [3]: 5.37
Activity (K562 [23]): 36.7%
Activity (K562 [24]): 49.29%
Activity (K562 [25]): 33.88%

COc1ccc(/C=C/S(=O)(=O)c2cc(OC)c(OC)c(OC)c2)cc1F
Activity (K562 [1]): Active
Activity (K562 [4]): Active

COc1cc(S(=O)(=O)/C=C/c2ccc([N+](=O)[O-])cc2)cc(OC)c1OC
Activity (K562 [1]): Active
Activity (K562 [4]): Active

COc1ccc(/C=C(\Cl)S(=O)(=O)c2cc(OC)c(OC)c(OC)c2)cc1O
pIC50 (HepG2): < 6.00
pIC50 (A549): < 5.30
pIC50 (K562 [2]): < 6.00

COc1ccc(/C=C/S(=O)(=O)c2cc(OC)c(OC)c(OC)c2)cc1
Activity (K562 [1]): Active
Activity (K562 [4]): Active

COc1ccc(/C=C/[S+]([O-])c2cc(OC)c(OC)c(OC)c2)cc1O (stereo unspecified)
pIC50 (HepG2): 6.51
pIC50 (A549): 5.84
pIC50 (K562 [2]): 6.59
pIC50 [3]: 5.14

COc1ccc(/C=C(\C#N)[S+]([O-])c2cc(OC)c(OC)c(OC)c2)cc1O (stereo unspecified)
pIC50 (HepG2): < 6.00
pIC50 (A549): < 5.30
pIC50 (K562 [2]): < 6.00

COc1cc(S(=O)(=O)/C=C/c2ccccc2)cc(OC)c1OC
Activity (K562 [1]): Active
Activity (K562 [4]): Active

COc1cc(/C=C/S(=O)(=O)c2cc(OC)c(OC)c(OC)c2)cc(OC)c1OC
Activity (K562 [1]): Active
Activity (K562 [4]): Active

CO/C(=C\c1ccc(OC)c(O)c1)S(=O)(=O)c1cc(OC)c(OC)c(OC)c1
pIC50 (HepG2): 6.22
pIC50 (A549): 5.54
pIC50 (K562 [2]): 6.72

COc1cc(S(=O)(=O)/C=C/c2ccc(O)c(O)c2)cc(OC)c1OC
Activity (K562 [1]): Active
Activity (K562 [4]): inactive

COc1ccc(/C=C(\C#N)S(=O)(=O)c2cc(OC)c(OC)c(OC)c2)cc1O
pIC50 (HepG2): < 6.00
pIC50 (A549): < 5.30
pIC50 (K562 [2]): < 6.00

COc1ccc(/C=C/C(=O)c2cc(OC)c(OC)c(OC)c2)cc1O
pIC50 (HepG2): 6.99
pIC50 (A549): 6.41
pIC50 (K562 [2]): 7.22
pIC50 [3]: 5.43

COc1ccc(/C=C(\C)S(=O)(=O)c2cc(OC)c(OC)c(OC)c2)cc1O
pIC50 (HepG2): 6.15
pIC50 (A549): 5.56
pIC50 (K562 [2]): 6.24

COc1ccc(/C=C(\F)S(=O)(=O)c2cc(OC)c(OC)c(OC)c2)cc1O
pIC50 (HepG2): 6.23
pIC50 (A549): 5.88
pIC50 (K562 [2]): 6.33

CC(=O)O[C@H]1C(=O)[C@@]2(C)[C@H]([C@H](OC(=O)c3ccccc3)[C@]3(O)C[C@H](OC(=O)[C@H](O)[C@@H](NC(=O)c4ccccc4)c4ccccc4)C(C)=C1C3(C)C)[C@]1(OC(C)=O)CO[C@@H]1C[C@@H]2O [PACLITAXEL]
inhibition in vivo at 8 mg/kg (H22 [26]): 74.6%
Activity (Mus musculus [27]): Toxic

COc1cc(S(=O)(=O)/C=C/c2ccc(O)cc2)cc(OC)c1OC
Activity (K562 [1]): Active
Activity (K562 [4]): Active

COc1ccc(/C=C(\Cl)[S+]([O-])c2cc(OC)c(OC)c(OC)c2)cc1O (stereo unspecified)
pIC50 (HepG2): 6.61
pIC50 (A549): 5.92
pIC50 (K562 [2]): 6.74
pIC50 [3]: 5.42

COc1ccc(/C=C/[S+]([O-])c2cc(OC)c(OC)c(OC)c2)cc1N (stereo unspecified)
pIC50 (HepG2): 6.12
pIC50 (A549): 5.63
pIC50 (K562 [2]): 6.13

COc1ccc(/C=C/S(=O)(=O)c2cc(OC)c(OC)c(OC)c2)cc1OC
Activity (K562 [1]): Active
Activity (K562 [4]): Active

COc1cc(S(=O)(=O)/C=C/c2ccc(F)cc2)cc(OC)c1OC
Activity (K562 [1]): Active
Activity (K562 [4]): Active

COc1cc(S(=O)(=O)/C=C/c2ccc(N(C)C)cc2)cc(OC)c1OC
Activity (K562 [1]): Active
Activity (K562 [4]): Active
